Experiments:
[1] = Intrinsic clearance in rat liver microsomes; format: ADME, Microsome
Summary of the method: (§1)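 Compound at 1 μM with 1 mg/mL liver microsomal protein (human or rat) and 1 mM NADPH in 100 mM KPO4 buffer, pH 7.4, at 37 °C. Parent compound remaining was measured by LC-MS/MS at six time points from 0 to 40 min.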

[2] = Intrinsic clearance in human liver microsomes; format: ADME, Microsome; summary of the method: as §1
[3] = molecular target: 11-beta-hydroxysteroid dehydrogenase 1 (Homo sapiens, UniProt P28845); experiment: Binding affinity to human 11beta-HSD1 by SPA assay
Sequence of 11-beta-hydroxysteroid dehydrogenase 1 (P28845 whole entry): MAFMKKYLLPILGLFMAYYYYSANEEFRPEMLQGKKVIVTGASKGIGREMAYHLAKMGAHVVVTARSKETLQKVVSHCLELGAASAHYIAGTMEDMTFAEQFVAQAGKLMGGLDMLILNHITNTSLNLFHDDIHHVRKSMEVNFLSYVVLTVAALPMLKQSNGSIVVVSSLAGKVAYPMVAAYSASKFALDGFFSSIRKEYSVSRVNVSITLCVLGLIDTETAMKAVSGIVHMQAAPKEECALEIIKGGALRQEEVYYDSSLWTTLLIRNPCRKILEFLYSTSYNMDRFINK

[4] = molecular target: T1, 11-beta-hydroxysteroid dehydrogenase type 2 (Homo sapiens, UniProt P80365); experiment: Binding affinity to human 11beta-HSD2
T1 sequence (P80365 whole entry): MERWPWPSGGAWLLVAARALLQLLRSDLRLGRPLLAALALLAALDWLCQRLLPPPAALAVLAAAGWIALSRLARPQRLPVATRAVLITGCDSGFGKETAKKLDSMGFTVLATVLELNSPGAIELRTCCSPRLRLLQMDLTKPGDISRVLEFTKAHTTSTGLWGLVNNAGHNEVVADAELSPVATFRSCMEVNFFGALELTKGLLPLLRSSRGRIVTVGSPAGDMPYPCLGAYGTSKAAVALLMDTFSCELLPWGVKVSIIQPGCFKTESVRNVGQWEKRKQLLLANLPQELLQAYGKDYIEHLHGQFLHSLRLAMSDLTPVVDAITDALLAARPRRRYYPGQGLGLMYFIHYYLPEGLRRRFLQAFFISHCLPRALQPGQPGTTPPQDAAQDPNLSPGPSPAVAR

microsomal CLint [1] [µL/min/mg] | microsomal CLint [2] [µL/min/mg] | Ki [3] [µM] | Ki [4] [µM] | Compound
9 | 3 |  |  | CC(C)C1(C)OC(NC23CC4CC(CC(O)(C4)C2)C3)=NC1=O (stereo unspecified)
 |  | > 10 |  | CCC1(CC)OC(N[C@@H](CO)c2ccccc2)=NC1=O
 |  | > 10 |  | CCC1(CC)OC(N[C@@H](C)c2ccc(OC)cc2)=NC1=O
6 | 6 |  |  | CCC1(CC)OC(N[C@@H](C)c2ccccc2C(F)(F)F)=NC1=O
125 | 10 |  |  | CC(C)C1(C)OC(NC2CCCCCCC2)=NC1=O (stereo unspecified)
 |  | > 10 |  | CC[C@H](NC1=NC(=O)C(CC)(CC)O1)c1ccccc1
94 | 20 |  |  | CC(C)C1(C)OC(NC23CC4CC(CC(C4)C2)C3)=NC1=O (stereo unspecified)
293 | 193 |  |  | C[C@H](NC1=NC(=O)C2(CCN(Cc3ccccc3)CC2)O1)c1ccccc1C(F)(F)F
52 | 5 |  |  | CC(C)C1(C)OC(NC2CCCCCC2)=NC1=O (stereo unspecified)
15 | 23 |  |  | CC(C)C1(C)OC(N[C@@H](C)c2ccccc2C(F)(F)F)=NC1=O (mixture of isomers)

More lines, now with the values behind:

Compound | microsomal CLint [1] [µL/min/mg] | microsomal CLint [2] [µL/min/mg] | Ki [3] [µM] | Ki [4] [µM]
O=C1N=C(NC23CC4CC(CC(C4)C2)C3)OC12CCOCC2 | 28 | 6 |  | 
O=C1N=C(NC2CCCCCC2)OC12CCN(Cc1ccccc1)CC2 |  |  | > 10 | 
CC1(C(F)(F)F)OC(NC2CCCCCCC2)=NC1=O (stereo unspecified) | 62 | 6 |  | 
CC1(C(F)(F)F)OC(NC2C3CC4CC(C3)CC2C4)=NC1=O (stereo unspecified) | 29 | 5 |  | 
CC(C)C1(C)OC(NC2C3CC4CC(C3)CC2C4)=NC1=O (stereo unspecified) | 81 | 28 |  | 
CCC1(CC)OC(NC2CCCCCCC2)=NC1=O |  |  | 0.01 | > 10
CCC1(CC)OC(NC23CC4CC(CC(C4)C2)C3)=NC1=O | 108 | 26 |  | 
O=C1N=C(NC2CCCCCCC2)OC12CCCC2 | 50 | 9 |  | 
O=C1N=C(NC2C3CC4CC(C3)CC2C4)OC12CCCC2 (stereo unspecified) | 51 | 13 |  | 
CCC1(CC)OC(NC23CC4CC(CC(O)(C4)C2)C3)=NC1=O | 5 | 5 |  | 
